Compound activity: PubChem, Sanford-Burnham Center for Chemical Genomics
SENP1 FRET inh – inhibitors of human SENP1 SUMO protease catalytic domain; inhibition, % at 10 µM; Q9P0U3; hit rate 0.21% among 360,000; recombinant SENP1 catalytic domain, CyPet-SUMO1-YPet FRET cleavage;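 active = inhibition at least 30% at 10 µM, raw YFP signal under a set limit, fluorescence ratio 0.5 to 1.5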;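 also: 0% = enzyme with DMSO and 100% = no enzyme wells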
Target sequence (Q9P0U3 419-644 limits assumed): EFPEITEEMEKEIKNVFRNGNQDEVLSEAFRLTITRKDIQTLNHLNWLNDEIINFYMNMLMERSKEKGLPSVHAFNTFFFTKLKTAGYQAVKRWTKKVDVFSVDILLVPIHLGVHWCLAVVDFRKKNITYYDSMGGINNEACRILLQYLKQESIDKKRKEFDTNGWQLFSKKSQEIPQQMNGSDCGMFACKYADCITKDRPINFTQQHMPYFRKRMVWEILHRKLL
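System: Recombinant human SENP1 catalytic domain, His6-tagged | Incubation: Enzyme reaction for 50 min at room temperature, dark | Medium: Tris pH 8 with BME, BSA, NP40 and catalase | Also added: 25 nM SUMO1 FRET substrate | Compound: 10 µM single point, 0.5% DMSO | Measured by: FRET fluorescence in CFP and YFP emission channels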
EBI2 block – antagonists of human EBI2 receptor. P32249. EBI2 beta-arrestin recruitment, luminescence, 7a,25-OHC stimulated. inhibition, % at 5 µM. hit rate 0.81% among 360,000. AID 651636; in the data active = inhibition above about 38%;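 also: enzyme fragment complementation signal reports receptor beta-arrestin coupling in cells; 0% = agonist plus DMSO wells and 100% = wells without agonist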
GRIN3A LBD mod – modulators (binders) of human NR3A ligand-binding domain. hit rate 2.5% among 340,000. Tm shift relative to glycine control, % at 25 µM. NR3A LBD differential scanning fluorimetry, Tm shift; 0% = protein alone, 100% = glycine-bound protein;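 active = melting temperature shift of at least 10% of the positive control shift, at one fixed dose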
MPTP inh – permeability transition pore inhibition | hit rate 1.4% among 360,000 | isolated mouse mitochondria, Ca2+ swelling absorbance, 30 min | AID 602449 | inhibition, % at 10 µM;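 active = inhibition of 50% or more, scaled per plate between neutral and stimulator controls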;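 also: 0% = DMSO wells given calcium and 100% = 1 mM EGTA wells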
Starred values were filed as active, the others as inactive; . = no result shown. Sampled rows, rich in hits. Any-hit rate of the full collection: about 4.4%.

SMILES	SENP1 FRET inh	EBI2 block	GRIN3A LBD mod	MPTP inh
Cc1ccccc1C(=O)N1CCC(C(=O)N(C)CCOc2ccccc2)CC1	1	2	-1	0
CC(=O)CC1(OC(C)=O)C(=O)N(C)c2ccccc21 (stereo unspecified)	2	-17	-3	-2
Cc1nc2ccc(NC(=O)c3nn(C(C)C)c(=O)c4ccccc34)cc2s1	-10	3	17*	1
CC1(C(=O)NCc2ccc(C(F)(F)F)cc2)CCN1Cc1ccc(-c2ccccc2)o1 (stereo unspecified)	-1	7	.	0
O=C(N/N=C/c1ccc2c(c1)OCO2)c1sc2cccc(Cl)c2c1Cl	0	-1	24*	-1
COc1ccc(Cl)cc1C(=O)O/N=C(\N)c1ccc(Cl)cc1	5	-1	20*	-1
COC(=O)/C=C1\SC(=NC(=O)c2cccc([N+](=O)[O-])c2)NC1=O	1	-6	13*	-1
O=C(Nc1ccccc1)Nc1ccc(F)cc1F	1	-6	-8	17
COc1ccc(-c2n[nH]c(C)c2-c2cnn(-c3ccccc3)c2)c(O)c1	0	9	-3	5
COc1ccc(-c2cc3c(nn2)-c2ccccc2C3=O)cc1	4	51*	-1	3
Cc1ccc(S(=O)(=O)N2CCN(CC(=O)N/N=C/c3ccc(C)o3)CC2)cc1	1	16	32*	-3
FC(F)Oc1ccc(/C=N/NC(=S)Nc2cc(C(F)(F)F)ccc2Cl)cc1	1	15	35*	20
O=C(COc1cccc(NC(=O)c2cccc([N+](=O)[O-])c2)c1)c1ccc(Br)cc1	1	4	3	6
Cc1ccc(C(=O)Cn2c(C)cc(C)c(C#N)c2=O)cc1	1	-2	13*	2
CCN(CC(=O)Nc1ccc(NC(C)=O)cc1)C(=O)CN1C(=O)NC2(CCCC2)C1=O	2	1	2	0
NC(=O)NC(=O)COC(=O)CCCCCNS(=O)(=O)c1ccc2c(c1)OCCO2	2	-6	-1	0
COc1ccc(-c2csc(Nc3ccc(S(N)(=O)=O)cc3)n2)cc1	-32	14	23*	0
CSc1nc2ccc(NC(=O)c3cccs3)cc2s1	-26	7	20*	1
CCCC(=O)Nc1nc2ccc(OC)cc2s1	1	-4	0	0
CCOC(=O)c1ccccc1NC(=O)CN(c1ccccc1C)S(C)(=O)=O	4	-1	1	-1
CCCOC1CCCN(C(=O)c2cc(COc3ccc(-n4cncn4)cc3)on2)C1 (stereo unspecified)	1	7	0	3
O=C(NCc1ccco1)c1cccc(Nc2nc3ccc(Br)cc3[nH]2)c1	-2	2	13*	31
Cc1cc(C)n2nc(C(=O)NCc3ccccc3)nc2n1	-2	-5	24*	0
O=C(O)C(Cc1ccccc1)N1C(=O)C=CC1=O (stereo unspecified)	2	-5	.	-3
O=C(CSc1nc2ccccc2c(=O)n1-c1ccc(F)cc1)Nc1cc(S(=O)(=O)N2CCOCC2)ccc1Cl	1	9	0	0
SMILES	SENP1 FRET inh	EBI2 block	GRIN3A LBD mod	MPTP inh
CC1=C(C)CC(C(=O)NCc2c(F)cccc2Cl)C(C(=O)O)C1 (stereo unspecified)	2	-11	2	0
CCOC(=O)c1ccc(NC(=O)CSc2nnc(NC(=O)c3ccc(S(=O)(=O)N4CCOCC4)cc3)s2)cc1	0	-11	37*	5
COc1ccc(-c2nnc3n2N=C(C)CS3)cc1	2	-11	-1	1
Cc1ccc(Nc2nc(-c3ccc(S(=O)(=O)N4CCOCC4)cc3)cs2)cc1Cl	-2	26	26*	23
O=C(COc1ccccc1)N1CCCCCCC1	-6	1	5	4
O=C(COC(=O)c1ccccc1Cc1ccccc1)Nc1ccc(SC(F)F)cc1	3	12	19*	5
Cc1nn(CCOc2ccccc2)c(=O)n1-c1c(F)cccc1F	4	4	1	0
CCOc1cccc2sc(Nc3nc4ccc(NC(C)=O)cc4s3)nc12	-30	32	26*	1
CC(=O)Nc1ccc(S(=O)(=O)Nc2nc3ccccc3nc2Nc2cccc(O)c2)cc1	-3	6	19*	2
Cc1ccc(NC(=O)CN(C)C(=O)c2cccnc2Nc2cccc(C(F)(F)F)c2)cc1	-2	-15	16*	5
CCOc1cc(C(=O)Nc2ccc3c(c2)OCO3)ccc1OC(F)F	-1	-7	0	2
COc1ccc(OC)c(/C=C/C(=O)N2C(=O)c3cccc(N)c3C2=O)c1	-27	24	11*	1
